# Results from PMC8024882 (Toxicology Reports, 2021).
# How the values were obtained:
# [1] = test system: human dermal fibroblasts (HDFs); experiment: MTT dose response assay, HDFs in 2D and 3D PCL 96-well plates; format: cell-based; conditions: HDF, 72 h, mean of three experiments ± SEM
# In short: (§1)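 Accutase-detached cells seeded at 7000 (2D) or 21,000 (3D; O2-plasma-treated, ethanol-sterilized PCL fibre-mesh wells) per 180 μL. After 24 h normoxic attachment, compound added, then 72 h at 18 % O2/5 % CO2 or 1 % O2. MTT (20 μL of 5 mg/mL) 2 h; formazan dissolved in DMSO (2D 15 min, 3D 2 h shaking); absorbance background-subtracted. IC50 = 50 % MTT reduction; ≥3 experiments, 3–6 wells/concentration.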
# [2] = test system: JIMT-1 breast cancer cells; experiment: MTT dose response assay, JIMT-1 cells in 2D and 3D PCL 96-well plates; format: cell-based, human; conditions: JIMT-1, 2D culture, hypoxia (1 % O2), 72 h, mean of three experiments ± SEM
# In short: as §1
# JIMT-1 cells = conditions: JIMT-1, 2D cultures, normoxia, FBS-supplemented medium; cited from earlier work
substance,measurement,setting,value
salinomycin analogue 20-ethyl carbonate-Na [SAEC],IC50,"[1]; 2D culture, hypoxia (1 % O2)",239 ± 6.2 nM
same,IC50,"[1]; 2D culture, normoxia (18 % O2)",97.7 ± 11.8 nM
same,IC50,"[1]; 3D culture, hypoxia (1 % O2)",316 ± 35.1 nM
same,IC50,"[1]; 3D culture, normoxia (18 % O2)",150 ± 34.4 nM
same,IC50,[2],80.4 ± 13.3 nM
same,IC50,JIMT-1 cells,90 ± 0.02 nM
